Measurements taken from ChEMBL document CHEMBL1137992, “Long hydrocarbon chain keto diols and diacids that favorably alter lipid disorders in vivo” (J Med Chem, 2004).

Tests used:
Assay type in all cases: functional
Rattus norvegicus [1] = assay: Percent decrease in HDL-cholesterol in obese Zucker rats after 1 week of treatment at a dose of 3 mg/kg/day; set-up: scale not given: the % may be the effect or the level left
Method in brief: (§1)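 Female Zucker fatty rats [Crl:(Zuc)-faBR], 10–12 weeks, 400–500 g, acclimated 7 days on chow. Compound or vehicle (20% EtOH/80% PEG-200) given by daily oral gavage for 2 weeks, 0–100 mg/kg/day. After a 6 h fast, blood was taken before dosing, at 1 wk and at 2 wk. Serum lipids, NEFA and insulin (ELISA) were measured; glucose by glucometer. HDL/non-HDL-C came from Superose 6 gel-filtration profiles. Values are % change from pretreatment, mean ± SEM.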

Rattus norvegicus [2] = assay: Percent decrease in HDL-cholesterol in obese Zucker rats after 2 weeks of treatment at a dose of 3 mg/kg/day; set-up: scale not given: the % may be the effect or the level left; method in brief: as §1
Rattus norvegicus [3] = assay: Percent increase in non-HDL-cholesterol in obese Zucker rats after 2 weeks of treatment at a dose of 30 mg/kg/day; method in brief: as §1
Rattus norvegicus [4] = assay: Amount of HDL-cholesterol in obese Zucker rats at pre-treatment at a dose of 0 mg/kg/day
Method in brief: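 Female Zucker fatty rats [Crl:(Zuc)-faBR], 10–12 weeks old (400–500 g), dosed once daily by oral gavage in 20% EtOH/80% PEG-200 (dose volume 0.25% of body weight). Rats were fasted 6 h and bled before dosing and at day 7 (orbital plexus), and at day 14 (cardiac puncture). Serum cholesterol fractions came from Superose 6 gel-filtration lipoprotein profiles (% peak area × serum total cholesterol). Values are mean ± SEM.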

Rattus norvegicus [5] = assay: Amount of triglycerides in obese Zucker rats after 2 weeks of treatment at a dose of 0 mg/kg/day
Method in brief: (§2)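 Female Zucker fatty rats [Crl:(Zuc)-faBR], 10–12 weeks old (400–500 g), dosed once daily by oral gavage in 20% EtOH/80% PEG-200 for up to 14 days. After a 6-h fast, serum was taken pre-dose, at day 7 (orbital venous plexus, O2/CO2 anaesthesia) and at day 14 (cardiac puncture), stored at −80 °C, and assayed on a Hitachi 912 automatic analyzer. Mean ± SEM.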

Rattus norvegicus [6] = assay: Amount of triglycerides in obese Zucker rats at pre-treatment at a dose of 100 mg/kg/day; method in brief: as §2
Rattus norvegicus [7] = assay: Percent decrease in insulin in obese Zucker rats after 1 week of treatment at a dose of 10 mg/kg/day; set-up: scale not given: the % may be the effect or the level left; method in brief: as §1
Rattus norvegicus [8] = assay: Amount of glucose in obese Zucker rats at pre-treatment at a dose of 30 mg/kg/day
Method in brief: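 Female Zucker fatty rats [Crl:(Zuc)-faBR], 10–12 weeks old (400–500 g), gavaged daily with vehicle (20% EtOH/80% PEG-200, 0.25% of body weight) or compound. After a 6-h fast, blood glucose was read by glucometer from tail-prick blood of unanesthetized rats before dosing and after 1 and 2 weeks. Values are mean ± SEM.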

Rattus norvegicus [9] = assay: Percent decrease in triglycerides in obese Zucker rats after 2 weeks of treatment at a dose of 30 mg/kg/day; set-up: scale not given: the % may be the effect or the level left; method in brief: as §1
Rattus norvegicus [10] = assay: Percent decrease in nonesterified fatty acids in obese Zucker rats after 2 weeks of treatment at a dose of 10 mg/kg/day; set-up: scale not given: the % may be the effect or the level left; method in brief: as §1
Rattus norvegicus [11] = assay: Percent increase in non-HDL-cholesterol in obese Zucker rats after 2 weeks of treatment at a dose of 10 mg/kg/day; method in brief: as §1
Rattus norvegicus [12] = assay: Percent increase in glucose in obese Zucker rats after 2 weeks of treatment at a dose of 3 mg/kg/day; method in brief: as §1
Rattus norvegicus [13] = assay: Percent decrease in glucose in obese Zucker rats after 1 week of treatment at a dose of 100 mg/kg/day; set-up: scale not given: the % may be the effect or the level left; method in brief: as §1

CC(C)(CO)CCCCC(=O)CCCCC(C)(C)CO
Activity (Rattus norvegicus [1]): -10% | Activity (Rattus norvegicus [2]): -19% | Activity (Rattus norvegicus [3]): 27%

CC(C)(CCCCC(=O)CCCCC(C)(C)C(=O)O)C(=O)O
Activity (Rattus norvegicus [4]): 39 mg/dL | Activity (Rattus norvegicus [5]): 1140 mg/dL | Activity (Rattus norvegicus [6]): 964 mg/dL | Activity (Rattus norvegicus [7]): -27% | Activity (Rattus norvegicus [8]): 103 mg/dL

CC(C)(CCCCCC(=O)CCCCCC(C)(C)C(=O)O)C(=O)O
Activity (Rattus norvegicus [9]): -52% | Activity (Rattus norvegicus [10]): -21% | Activity (Rattus norvegicus [11]): 55% | Activity (Rattus norvegicus [12]): 8% | Activity (Rattus norvegicus [13]): -21%
